Screens as filed in PubChem.
Lipid droplet: hepatic lipid droplet formation modulation; inhibition, % at 6.5 µM; actives 0.4% (n = 240,000); AID 1656; AML12 mouse hepatocytes, oleate lipid droplets, BODIPY imaging;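 active means lipid droplet intensity inhibited by at least 50%, with more than 500 cells counted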
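Assay system: AML12 mouse liver cells | Compound: 6.5 µM single-point dosing | Schedule: Overnight exposure | Technique: Fluorescence imaging, 20x objective, two fields per well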
CendR NRP1 mod: NRP-1/CendR interaction modulation; O14786; actives 0.85% (n = 360,000); inhibition, % at 25 µM; FAM-RPARPAR peptide binding to NRP-1, fluorescence polarization;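 active means inhibition or corrected inhibition above about 18%, plus a signal ratio from 0.5 to 1.5, limit read from the data, passing the limit was not always enough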
Target sequence (O14786 whole entry, looked up): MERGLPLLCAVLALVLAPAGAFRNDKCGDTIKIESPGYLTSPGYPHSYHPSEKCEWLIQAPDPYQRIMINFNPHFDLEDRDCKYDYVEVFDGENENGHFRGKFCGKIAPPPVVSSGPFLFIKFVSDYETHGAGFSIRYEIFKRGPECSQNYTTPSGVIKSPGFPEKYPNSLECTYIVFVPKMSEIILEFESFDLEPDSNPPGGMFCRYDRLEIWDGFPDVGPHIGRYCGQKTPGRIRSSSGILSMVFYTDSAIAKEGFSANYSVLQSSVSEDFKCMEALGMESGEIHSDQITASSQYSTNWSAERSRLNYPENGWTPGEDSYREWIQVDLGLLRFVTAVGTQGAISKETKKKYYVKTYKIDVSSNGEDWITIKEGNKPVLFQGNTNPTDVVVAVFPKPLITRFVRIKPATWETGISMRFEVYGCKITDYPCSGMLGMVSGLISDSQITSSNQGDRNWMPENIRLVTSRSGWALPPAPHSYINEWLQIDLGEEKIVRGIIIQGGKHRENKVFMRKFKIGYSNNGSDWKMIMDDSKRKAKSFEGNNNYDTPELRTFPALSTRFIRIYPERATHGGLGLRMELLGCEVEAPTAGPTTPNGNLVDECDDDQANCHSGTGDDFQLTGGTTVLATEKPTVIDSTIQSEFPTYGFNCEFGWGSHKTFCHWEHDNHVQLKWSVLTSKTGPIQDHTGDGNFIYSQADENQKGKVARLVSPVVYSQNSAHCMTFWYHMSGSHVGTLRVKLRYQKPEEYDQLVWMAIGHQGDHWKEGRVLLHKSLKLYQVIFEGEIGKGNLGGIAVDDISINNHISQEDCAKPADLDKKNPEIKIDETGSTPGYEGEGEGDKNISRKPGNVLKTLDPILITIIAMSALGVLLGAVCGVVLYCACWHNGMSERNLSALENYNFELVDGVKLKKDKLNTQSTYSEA
m5-HT2A agonist: agonists of mouse serotonin 5-HT2A receptor (HTR2A); activation, % at 7.6 µM; CHO-K1 mHTR2A beta-arrestin complementation, luminescence; percent of 30 µM serotonin response; AID 624169; P35363; actives 0.66% (n = 360,000);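 active means activation above a run cutoff, the mean activation of all tested compounds plus 3 SD, cut at about 14% in these data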;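 further: 0% = plate median of compound wells and 100% = 30 µM serotonin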
Arr AP2 block: blocks beta-arrestin peptide binding to AP2 adaptin; FITC-arrestin peptide / GST-AP2 beads, flow cytometry; AP2 beta2 appendage carries R879A mutation; inhibition, % at 10 µM; actives 0.31% (n = 340,000);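 active means inhibition above a set limit, near 3 SD of compounds lacking own fluorescence, cut at about 54% in these data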;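 further: plate controls were DMSO wells for no effect and 5 µM unlabelled arrestin peptide for full effect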
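Material – GST-tagged AP2 beta2-adaptin appendage (R879A) on 4 µm glutathione beads · Probe or stimulus – fluorescein-tagged arrestin peptide at 50 nM final · Timing – 12 min plus 1 h, RT · Detection – bead flow cytometry, FITC channel · Read-out basis – inhibition as reduced fluorescein signal on beads, percent · Medium – PBS plus Tween 20 (0.05%) and BSA (0.1%)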
HGIII-sPLA2 inh: Blocks human group III sPLA2 activity. AID 743126. inhibition, % at 12.2 µM. QFRET BODIPY PC-A2 liposome hydrolysis, fluorescence. actives 0.56% (n = 370,000);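 active means inhibition above mean plus 3 SD of compounds lying within the high and low control bounds, cut at about 19% in these data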;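 further: 0% = median of test compound wells and 100% = no enzyme DMSO wells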
M18AAP inhibitor: PfM18AAP enzyme inhibition; inhibition, % at 7.35 µM; actives 1.2% (n = 290,000); AID 1822; recombinant PfM18AAP, H-Glu-NHMec fluorogenic cleavage;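 active means inhibition above the campaign mean inhibition over all tested compounds plus 3 SD, cut at about 28% in these data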;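 further: 0% = plate median of test compound wells and 100% = 2 mM ZnCl2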
OPRM1 ag: OPRM1 agonism in mouse HTR2A counterscreen. shares compounds with m5-HT2A agonist. U2OS OPRM1 beta-arrestin PathHunter, luminescence; DMSO 0%, DAMGO 9.3 µM 100%. activation, % at 9.3 µM. actives 5.3% (n = 2,300). AID 624380;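 active means mean activation above the mean of DMSO-only wells plus 3 SD, cut at about 0.5% in these data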
m5-HT2A ag conf: mouse HTR2A agonism confirmed. AID 624381. CHO-K1 PathHunter beta-arrestin recruitment, luminescence; DMSO 0%, 30 µM serotonin 100%. activation, % at 7.6 µM. actives 19% (n = 2,300). shares compounds with m5-HT2A agonist;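 active means mean activation across triplicates above the hit threshold derived in the original primary screen, cut at about 15% in these data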
Numbers without * were called inactive. The list is not random: actives were taken first. Their share in the collection is about 3.3%.

COC(=O)CCCC1=CC2=CC(=O)C(C)(OC(=O)c3cccs3)C(=O)C2=CN1C1CCCC1 (configuration not stated) was read as CendR NRP1 mod 24, m5-HT2A agonist 1, Arr AP2 block -3 and HGIII-sPLA2 inh 4.
For COc1ccc(CN(C)C(=O)Cn2ccc(NC(=O)OCc3ccccc3)nc2=O)cc1OC the results were CendR NRP1 mod 5, m5-HT2A agonist 3, Arr AP2 block 25 and HGIII-sPLA2 inh 3.
For O=C(Nc1ccccc1Br)c1cccc2ccccc12 the results were CendR NRP1 mod -4, m5-HT2A agonist -1, Arr AP2 block 0 and HGIII-sPLA2 inh -1.
COC(=O)/C(=C/N(C)C)C(=O)N1CCN(c2ccc(Cl)c(Cl)c2)CC1 was read as Lipid droplet 2, CendR NRP1 mod 12, m5-HT2A agonist 18*, Arr AP2 block 4, HGIII-sPLA2 inh -1, M18AAP inhibitor -1, OPRM1 ag 0 and m5-HT2A ag conf 0.
O=C(O)CCCCCNS(=O)(=O)c1ccc2c3c(cccc13)C(=O)N2 was read as Lipid droplet 5, CendR NRP1 mod 10, m5-HT2A agonist 16*, Arr AP2 block 14, HGIII-sPLA2 inh 5, M18AAP inhibitor 1, OPRM1 ag -1 and m5-HT2A ag conf -3.
`O=C(O)c1ccc2c(c1Nc1ccccc1)C(=O)c1ccccc1C2=O` gave Lipid droplet 2, CendR NRP1 mod 18, m5-HT2A agonist 27*, Arr AP2 block -5, HGIII-sPLA2 inh 3, M18AAP inhibitor -6, OPRM1 ag 0 and m5-HT2A ag conf -6.
CCN1C(=O)C(=O)N(CC(=O)Nc2cccc(C(F)(F)F)c2)C1=O was read as CendR NRP1 mod 9, m5-HT2A agonist 44*, Arr AP2 block 19, HGIII-sPLA2 inh -3, OPRM1 ag -1 and m5-HT2A ag conf -4.
Cc1nnc(NC(=O)C(C)Sc2nnc(CNC(=O)c3ccccc3F)n2C)s1 (configuration not stated) was read as CendR NRP1 mod 0, m5-HT2A agonist 6, Arr AP2 block 1 and HGIII-sPLA2 inh -2.
C1=CC2CC1CC2CN1CCN(c2ccccc2)CC1 (configuration not stated) was read as Lipid droplet 1, CendR NRP1 mod 6, m5-HT2A agonist 15*, Arr AP2 block -2, M18AAP inhibitor 2, OPRM1 ag 0 and m5-HT2A ag conf 57*.
Screening COC(C(=O)NNS(=O)(=O)c1ccc([N+](=O)[O-])cc1)c1ccccc1 (configuration not stated) returned Lipid droplet -28, CendR NRP1 mod 3, m5-HT2A agonist 7, Arr AP2 block -6, HGIII-sPLA2 inh 8 and M18AAP inhibitor -1.
Screening CSCCC(c1nnnn1C1CCCCC1)N1CCN(C/C=C/c2ccccc2)CC1 (configuration not stated) returned CendR NRP1 mod 4, m5-HT2A agonist -5 and HGIII-sPLA2 inh -10.
O=C(COC(=O)c1ccccc1O)NC12CC3CC(CC(C3)C1)C2 was read as CendR NRP1 mod -7, m5-HT2A agonist 0, Arr AP2 block -11 and HGIII-sPLA2 inh -14.
`Cc1nc2c(-c3ccc(Cl)cc3)c(C)[nH]n2c(=O)c1Cc1ccccc1` gave Lipid droplet 8, CendR NRP1 mod 2, m5-HT2A agonist 5, Arr AP2 block -2, HGIII-sPLA2 inh 0 and M18AAP inhibitor -7.
CC(=O)c1ccc(C(=O)Nc2nnc(-c3ccc(Cl)cc3)o2)cc1 was read as Lipid droplet 2, CendR NRP1 mod 0, m5-HT2A agonist 24*, Arr AP2 block -7, HGIII-sPLA2 inh 9, OPRM1 ag 0 and m5-HT2A ag conf -2.
Screening COc1ccc(Cl)cc1CC1(C)C(=O)Nc2ccc(-c3ccccc3OC)cc21 (configuration not stated) returned CendR NRP1 mod 9, m5-HT2A agonist 21*, HGIII-sPLA2 inh -6, OPRM1 ag 0 and m5-HT2A ag conf 17*.
`Cc1c(Cl)cccc1-c1ccc(C(=O)N2CCN(c3ccc([N+](=O)[O-])cc3)CC2)o1` gave CendR NRP1 mod 15, m5-HT2A agonist 0, Arr AP2 block 2, HGIII-sPLA2 inh 9 and M18AAP inhibitor 6.
`COCc1n[nH]c(=S)n1-c1ccccc1` gave Lipid droplet 9, CendR NRP1 mod 12, m5-HT2A agonist 5, Arr AP2 block 8, HGIII-sPLA2 inh 9 and M18AAP inhibitor 12.
O=C(O)c1ccccc1N/N=C\c1ccnc2ccccc12 was read as CendR NRP1 mod -16, m5-HT2A agonist 14*, Arr AP2 block 7, HGIII-sPLA2 inh -2, M18AAP inhibitor 2, OPRM1 ag -1 and m5-HT2A ag conf 1.
Cc1ccc(NC(=O)CN2C(=O)c3ccccc3S2(=O)=O)c(C)c1 was read as Lipid droplet 12, CendR NRP1 mod 3, m5-HT2A agonist 18*, Arr AP2 block 15, HGIII-sPLA2 inh 10, M18AAP inhibitor 0, OPRM1 ag 0 and m5-HT2A ag conf -2.
For Cc1noc(C)c1S(=O)(=O)NCc1ccc2c(c1)OCO2 the results were CendR NRP1 mod 7, m5-HT2A agonist 32*, Arr AP2 block 13, HGIII-sPLA2 inh 3, OPRM1 ag -1 and m5-HT2A ag conf -5.
Screening O=C1C2CCCN2C(c2ccc(F)cc2)N1c1cccc(Cl)c1 (configuration not stated) returned CendR NRP1 mod -14, m5-HT2A agonist 17*, Arr AP2 block 8, HGIII-sPLA2 inh 1, M18AAP inhibitor 8, OPRM1 ag -1 and m5-HT2A ag conf 1.
CCOC(=O)[C@]12CCC=C1N(Cc1cccc3ccccc13)C(=O)[C@H](CC(=O)N1CCCC1)C2 was read as CendR NRP1 mod 5, m5-HT2A agonist -1 and HGIII-sPLA2 inh -14.
`Cc1cc(C)c2cc(CN(CCN3CCCC3)C(=O)Nc3ccc(F)cc3)c(=O)[nH]c2c1` gave CendR NRP1 mod -30, m5-HT2A agonist 20*, Arr AP2 block 10, HGIII-sPLA2 inh -9, M18AAP inhibitor -7, OPRM1 ag 0 and m5-HT2A ag conf -1.
C[C@H]1CN([C@@H](C)CO)C(=O)CCCn2nncc2CO[C@H]1CN(C)S(=O)(=O)c1ccccc1 was read as CendR NRP1 mod 3, m5-HT2A agonist 8 and HGIII-sPLA2 inh 10.
`CC(C1CC1)N(Cc1ccccc1)C(=S)Nc1ccccc1` (configuration not stated) gave Lipid droplet -23, CendR NRP1 mod 12, m5-HT2A agonist -1, Arr AP2 block -21, HGIII-sPLA2 inh 5 and M18AAP inhibitor 1.
`O=C(Nc1nc2ncccn2c1-c1ccc(F)cc1)c1ccccc1` gave HGIII-sPLA2 inh 8.
